From publication PMC10249106 (ACS Omega, 2023)

How the values were obtained:
[1] = test system: MCF-7 cells; experiment: MTT cytotoxicity assay, MCF-7; format: cell-based; settings: Homo sapiens, MCF7, 24 h, read-out: IC50 MCF-7
Procedure, shortened: (§1)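 Cells (ATCC via VACSERA) grown in RPMI-1640 with 10% FBS, penicillin 100 units/mL and streptomycin 100 μg/mL, 37 °C, 5% CO2. Seeded at 1.0 × 10^4 cells/well and held 48 h, then exposed to a range of test compound concentrations for 24 h. MTT (5 mg/mL solution) added for 4 h, formazan dissolved in DMSO, absorbance 570 nm. Run in triplicate; IC50 calculated. 5-FU reference.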

[2] = target: Pim-1 kinase (Homo sapiens, UniProt P11309); experiment: Pim-1 kinase inhibition, luminescent ADP-Glo kinase assay; format: biochemical
Pim-1 kinase, sequence (P11309 whole entry): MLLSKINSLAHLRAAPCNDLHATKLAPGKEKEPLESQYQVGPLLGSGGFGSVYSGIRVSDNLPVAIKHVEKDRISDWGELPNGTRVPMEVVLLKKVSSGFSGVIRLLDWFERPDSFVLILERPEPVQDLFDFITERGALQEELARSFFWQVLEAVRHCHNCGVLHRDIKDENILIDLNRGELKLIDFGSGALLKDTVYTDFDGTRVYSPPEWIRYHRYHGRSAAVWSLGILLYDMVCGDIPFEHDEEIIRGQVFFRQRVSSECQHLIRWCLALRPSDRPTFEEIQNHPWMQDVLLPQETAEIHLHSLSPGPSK

[3] = test system: HCT-116 cells; experiment: MTT cytotoxicity assay, HCT-116; format: cell-based; settings: Homo sapiens, HCT-116, 24 h, read-out: IC50 HCT-116
Procedure, shortened: as §1

[4] = test system: PC3 cells; experiment: MTT cytotoxicity assay, PC3; format: cell-based; settings: Homo sapiens, PC-3, 24 h, read-out: IC50 PC3
Procedure, shortened: as §1

[5] = test system: HepG2 cells; experiment: MTT cytotoxicity assay, HepG2; format: cell-based; settings: Homo sapiens, HepG2, 24 h, read-out: IC50 HePG2
Procedure, shortened: as §1

| Compound | IC50 [2] | fold less potent than quercetagetin (Pim-1 inhibition) [2] | times more potent than A (Pim-1 inhibition) [2] | IC50 [1] | IC50 [3] | IC50 [4] | IC50 [5] |
| --- | --- | --- | --- | --- | --- | --- | --- |
| N#Cc1c(-c2cc3ccccc3nc2Cl)cc(-c2ccccc2)[nH]c1=O [3a, 4-(2-Chloroquinolin-3-yl)-2-oxo-6-phenyl-1,2-dihydropyridine-3-carbonitrile] | 0.9 ± 0.04 µM |  |  | 60 ± 2.93 µM | 49.9 ± 2.36 µM | 26.9 ± 1.28 µM | 11.6 ± 0.57 µM |
| N#Cc1c(-c2cc3ccccc3nc2Cl)cc(-c2cccc(N)c2)[nH]c1=O [3b, 6-(3-Aminophenyl)-4-(2-chloroquinolin-3-yl)-2-oxo-1,2-dihydropyridine-3-carbonitrile] | 0.85 ± 0.04 µM |  |  | 42.4 ± 2.13 µM | 30.9 ± 1.52 µM | 18.4 ± 0.89 µM | 12.4 ± 0.59 µM |
| COc1ccc(-c2cc(-c3cc4ccccc4nc3Cl)c(C#N)c(=O)[nH]2)cc1 [3c, 4-(2-Chloroquinolin-3-yl)-6-(4-methoxyphenyl)-2-oxo-1,2-dihydropyridine-3-carbonitrile] | 0.79 ± 0.04 µM |  |  | 25.4 ± 1.2 µM | 18.3 ± 0.89 µM | 25.8 ± 1.3 µM | 14.1 ± 0.68 µM |
| N#Cc1c(-c2cc3ccccc3nc2Cl)cc(-c2ccc(Br)cc2)[nH]c1=O [3d, 6-(4-Bromophenyl)-4-(2-chloroquinolin-3-yl)-2-oxo-1,2-dihydropyridine-3-carbonitrile] | 0.72 ± 0.03 µM |  |  | 19.9 ± 0.96 µM | 20 ± 0.99 µM | 20.5 ± 0.97 µM | 16.2 ± 0.77 µM |
| COc1ccc(-c2cc(-c3cc4ccccc4nc3Cl)c(C#N)c(Cl)n2)cc1 [4c, 2-Chloro-4-(2-chloroquinolin-3-yl)-6-(4-methoxyphenyl) nicotinonitrile] | 0.61 ± 0.03 µM |  |  | 15.7 ± 0.78 µM | 7.15 ± 0.35 µM | 13.6 ± 0.67 µM | 8.02 ± 0.38 µM |
| O=c1[nH]cc(F)c(=O)[nH]1 [5-FU, 5-fluorouracil, reference compound] |  |  |  | 7.75 ± 0.37 µM | 8.01 ± 0.39 µM | 10.3 ± 0.5 µM | 9.42 ± 0.46 µM |

Continued, in another order:

| IC50 [2] | fold less potent than quercetagetin (Pim-1 inhibition) [2] | times more potent than A (Pim-1 inhibition) [2] | Compound | IC50 [1] | IC50 [3] | IC50 [4] | IC50 [5] |
| --- | --- | --- | --- | --- | --- | --- | --- |
| 2.31 ± 0.11 µM |  |  | N#Cc1c(-c2cc3ccccc3nc2Cl)cc(-c2ccc(Cl)cc2Cl)[nH]c1=O [3e, 4-(2-Chloroquinolin-3-yl)-6-(2,4-dichlorophenyl)-2-oxo-1,2-dihydropyridine-3-carbonitrile] | 45.9 ± 2.18 µM | 50.7 ± 2.5 µM | 25.9 ± 1.25 µM | 11.6 ± 0.57 µM |
| 1.24 ± 0.06 µM | about 2 fold |  | N#Cc1c(-c2cc3ccccc3nc2Cl)cc(-c2ccccc2)nc1Cl [4a, 2-Chloro-4-(2-chloroquinolin-3-yl)-6-phenylnicotinonitrile] | 75.7 ± 3.74 µM | 50 ± 2.44 µM | 35.3 ± 1.67 µM | 10 ± 0.49 µM |
| 0.63 ± 0.03 µM |  |  | N#Cc1c(-c2cc3ccccc3nc2Cl)cc(-c2cccc(N)c2)nc1Cl [4b, 6-(3-Aminophenyl)-2-chloro-4-(2-chloroquinolin-3-yl) nicotinonitrile] | 19.2 ± 0.94 µM | 20.2 ± 0.96 µM | 15 ± 0.74 µM | 12 ± 0.59 µM |
| 0.46 ± 0.02 µM |  | 2 times | N#Cc1c(-c2cc3ccccc3nc2Cl)cc(-c2ccc(Br)cc2)nc1Cl [4d, 6-(4-Bromophenyl)-2-chloro-4-(2-chloroquinolin-3-yl) nicotinonitrile] | 8.5 ± 0.42 µM | 8.35 ± 0.42 µM | 14.1 ± 0.7 µM | 6.95 ± 0.34 µM |
| 1.42 ± 0.07 µM | ~2.5 fold |  | N#Cc1c(-c2cc3ccccc3nc2Cl)cc(-c2ccc(Cl)cc2Cl)nc1Cl [4e, 2-Chloro-4-(2-chloroquinolin-3-yl)-6-(2,4-dichlorophenyl) nicotinonitrile] | 55.5 ± 2.71 µM | 65.1 ± 3.08 µM | 35.1 ± 1.73 µM | 11.5 ± 0.56 µM |
